# Assay results pooled from the literature.
# Lines come from different studies, so protocols differ.
# Cell line: MDA-MB-231
# Read-out: cell growth or viability
SMILES,technique,tested at,time,measurement,value
C[C@@H]1CC[C@@H]([C@@](O)(CNCc2cccc3ccccc23)COCc2ccccc2)[C@H](OCc2ccccc2)C1,MTT,30 µM,72 h,inhibition,91.2%
Nc1ccccc1NC(=O)c1ccc(CNc2ccc(NC3=C(Cl)C(=O)c4ncccc4C3=O)cc2)cc1,MTT,,48 h,IC50,2.44 µM
CCNCCCn1c2c(c3cc(OC)c(OC)cc3c1=O)C(=O)c1cc3c(nc1-2)OCO3,MTS,,72 h,IC50,0.476 µM
CCNC(=S)NNC(=O)COc1ccc2c(C)c(CC)c(=O)oc2c1C,MTT,1000 µg/mL,,viability,4.73%
C=CC(=O)c1cccnc1Nc1cccc(C(F)(F)F)c1,SRB,,48 h,GI50,14.6 µM
C=C(COCc1ccccc1)[C@@H]1CC[C@@H](C)C[C@H]1OCc1ccccc1,MTT,30 µM,72 h,inhibition,28.1%
CCc1c(C)c2ccc(OCC(=O)NN=Cc3ccc([N+](=O)[O-])cc3)cc2oc1=O,MTT,31.25 µg/mL,,viability,36.3%
Cc1cccc(/C=C/C(=O)Nc2cc(-c3ccnc(N4CCOCC4)c3)ccn2)c1,MTT,5 µM,,inhibition,79.3%
CC(=NNC(=O)COc1ccc2c(C)c(Cc3ccccc3)c(=O)oc2c1C)c1ccc(Br)cc1,MTT,31.25 µg/mL,,viability,48.2%
O=C(C=Cc1ccccc1)Nc1cccc(-c2ccnc(N3CCOCC3)c2)c1,MTT,5 µM,,inhibition,49%
CCc1c(C)c2ccc(OCC(=O)NNC(=S)Nc3ccccc3)c(C)c2oc1=O,MTT,500 µg/mL,,viability,4.23%
Cc1cccc(/C=C/C(=O)Nc2cc(-c3ccnc(N4CCC(O)CC4)c3)ccn2)c1,MTT,5 µM,,inhibition,75.6%
C[C@@H]1CC[C@@H]([C@](C)(O)CNCc2cccc(F)c2)[C@H](OCc2ccccc2)C1,MTT,30 µM,72 h,inhibition,96.1%
CCc1c(C)c2ccc(OCc3nnc(S)n3N)c(C)c2oc1=O,MTT,62.5 µg/mL,,viability,69.4%
C[C@@H]1CC[C@@H]([C@](O)(CNCc2ccccc2)COCc2ccc(F)cc2)[C@H](OCc2ccc(F)cc2)C1,MTT,30 µM,72 h,inhibition,101%
Cc1cccc(/C=C/C(=O)Nc2cccc(-c3ccnc(N4CCOCC4)c3)c2)c1,MTT,5 µM,,inhibition,32.2%
COc1cccc(CNC[C@@](C)(O)[C@@H]2CC[C@@H](C)C[C@H]2OCc2ccccc2)c1,MTT,30 µM,72 h,inhibition,95.3%
Cc1c(Cc2ccccc2)c(=O)oc2c(C)c(OCC(=O)NN=Cc3ccc(Cl)cc3)ccc12,MTT,250 µg/mL,,viability,21.2%
C[C@@H]1CC[C@@H]([C@](O)(CNCc2ccc(F)cc2)COCc2ccc(F)cc2)[C@H](OCc2ccc(F)cc2)C1,MTT,30 µM,72 h,inhibition,95%
COc1cc([C@@H]2c3cc4c(cc3[C@@H](O[C@@H]3O[C@@H]5CO[C@@H](C)O[C@H]5[C@H](O)[C@H]3O)[C@H]3COC(=O)[C@H]23)OCO4)cc(OC)c1O,MTT,,48 h,IC50,43.2 µM
